pIC50: −log10 of the molar value.
Assays:
[1] = target: Aurora kinase A (Homo sapiens, UniProt O14965, R220K); test: Inhibition of autophosphorylation of aurora-A R220K mutant at T288 in human HCT116 cells after 2 hrs; format: cell-based, HCT-116
Procedure, shortened: (§1)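 Cells transfected with N-terminal Myc-tagged Aurora-A (wild type or T217E, L215R or R220K mutant, made by Quikchange mutagenesis), then exposed to a range of inhibitor concentrations for 2 h. Lysed in LDS sample buffer, sonicated, boiled, run on LDS-PAGE and blotted to nitrocellulose. Probed with anti-P-T288 (Aurora-A autophosphorylation) and anti-P-histone H3 S10 (Aurora-B substrate) antibodies. Blots quantified and IC50 fitted.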

[2] = target: Aurora kinase A (Homo sapiens, UniProt O14965, L215R); test: Inhibition of autophosphorylation of aurora-A L215R mutant at T288 in human HCT116 cells after 2 hrs; format: cell-based, HCT-116; procedure, shortened: as §1
[3] = target: Aurora kinase A (Homo sapiens, UniProt O14965, T217E); test: Inhibition of autophosphorylation of aurora-A T217E mutant at T288 in human HCT116 cells after 2 hrs; format: cell-based, HCT-116; procedure, shortened: as §1
[4] = target: T1, Aurora kinase A (Homo sapiens, UniProt O14965); test: Inhibition of autophosphorylation of N-terminal Myc tagged wild type aurora-A at T288 in human HCT116 cells after 2 hrs; format: cell-based, HCT-116; procedure, shortened: as §1
T1 sequence (O14965 whole entry): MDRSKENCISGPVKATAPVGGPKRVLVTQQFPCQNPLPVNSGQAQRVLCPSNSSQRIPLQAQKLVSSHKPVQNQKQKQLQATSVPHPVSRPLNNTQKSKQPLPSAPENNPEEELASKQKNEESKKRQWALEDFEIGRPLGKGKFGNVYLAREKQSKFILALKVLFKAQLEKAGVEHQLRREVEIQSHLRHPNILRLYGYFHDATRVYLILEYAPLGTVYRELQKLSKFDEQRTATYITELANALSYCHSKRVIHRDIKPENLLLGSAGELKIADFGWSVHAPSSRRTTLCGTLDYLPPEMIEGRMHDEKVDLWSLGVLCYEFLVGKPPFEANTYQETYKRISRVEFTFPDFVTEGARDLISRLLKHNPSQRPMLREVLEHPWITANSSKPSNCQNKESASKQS

[5] = Metabolic stability in CD1 mouse liver microsomes at 10 uM after 30 mins; format: ADME, Microsome
Procedure, shortened: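 Compound at 10 μM incubated with male CD1 mouse liver microsomes (1 mg/mL protein) plus NADPH 1 mM, UDPGA 2.5 mM and MgCl2 3 mM in 10 mM PBS at 37 °C, for 0 and 30 min. Controls omit cofactors. Percent remaining measured by LC/MS.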

[6] = Antiproliferative activity against human MV411 cells; format: functional; conditions: MV4-11
[7] = target: T2, Receptor-type tyrosine-protein kinase FLT3 (Homo sapiens, UniProt P36888); test: Inhibition of FLT3 (unknown origin) at 1 uM
T2 sequence (P36888 whole entry): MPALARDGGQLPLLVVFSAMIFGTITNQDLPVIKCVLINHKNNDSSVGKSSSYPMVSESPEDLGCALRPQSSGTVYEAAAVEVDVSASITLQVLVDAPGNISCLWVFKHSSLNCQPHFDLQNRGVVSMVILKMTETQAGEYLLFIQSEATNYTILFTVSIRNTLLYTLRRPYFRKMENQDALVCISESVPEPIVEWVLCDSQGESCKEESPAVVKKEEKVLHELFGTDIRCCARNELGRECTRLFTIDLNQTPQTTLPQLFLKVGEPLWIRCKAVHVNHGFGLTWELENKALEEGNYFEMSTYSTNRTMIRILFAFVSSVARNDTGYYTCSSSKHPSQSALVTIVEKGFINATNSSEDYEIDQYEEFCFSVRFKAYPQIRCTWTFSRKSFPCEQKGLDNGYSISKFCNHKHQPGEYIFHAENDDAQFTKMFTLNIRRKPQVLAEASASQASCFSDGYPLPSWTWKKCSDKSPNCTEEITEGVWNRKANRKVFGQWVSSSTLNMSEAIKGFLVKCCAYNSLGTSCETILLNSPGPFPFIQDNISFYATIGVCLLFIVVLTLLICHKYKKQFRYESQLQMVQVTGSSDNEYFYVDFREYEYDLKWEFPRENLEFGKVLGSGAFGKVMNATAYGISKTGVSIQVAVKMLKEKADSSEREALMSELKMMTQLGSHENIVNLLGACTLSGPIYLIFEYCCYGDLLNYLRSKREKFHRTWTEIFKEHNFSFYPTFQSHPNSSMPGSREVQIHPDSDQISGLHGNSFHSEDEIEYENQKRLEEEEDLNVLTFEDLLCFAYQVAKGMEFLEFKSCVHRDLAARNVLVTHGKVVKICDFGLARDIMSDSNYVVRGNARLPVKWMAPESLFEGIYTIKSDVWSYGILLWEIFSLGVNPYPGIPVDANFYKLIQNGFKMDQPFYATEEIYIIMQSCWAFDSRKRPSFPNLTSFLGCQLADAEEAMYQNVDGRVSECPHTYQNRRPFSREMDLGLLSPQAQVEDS
Procedure, shortened: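 Single-concentration (1 μM) profiling within a 110-kinase selectivity panel; activity expressed as percent inhibition of each kinase.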

[8] = target: Vascular endothelial growth factor receptor 1 (Homo sapiens) (UniProt P17948); test: Inhibition of VEGFR1 (unknown origin) at 1 uM
Procedure, shortened: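 110-kinase panel profiling, compounds tested at 1 μM, read as percent inhibition.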

[9] = target: Aurora kinase B (Homo sapiens, UniProt Q96GD4); test: Inhibition of N-terminal Myc tagged aurora-B-mediated histone H3 phosphorylation at S10 in human HCT116 cells after 2 hrs; format: cell-based, HCT-116; procedure, shortened: as §1
[10] = tested on: HeLa; test: Selectivity ratio of IC50 for aurora-B-mediated histone H3 phosphorylation at S10 in human HeLa cells to IC50 for autophosphorylation of N-terminal Myc tagged aurora-A at T288 in human HeLa cells; format: cell-based
Procedure, shortened: (§2)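 Cells transfected with Myc-tagged Aurora-A (wild type or T217E, L215R, R220K mutants) and treated with inhibitor concentrations for 2 h. Lysed in LDS buffer; SDS-type PAGE and western blot. Blots probed for P-T288 (Aurora-A autophosphorylation) and phospho-histone H3 S10 (Aurora-B substrate). Blots quantified; IC50 derived; ratio taken as H3 IC50 over T288 IC50.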

[11] = target: T1, Aurora kinase A; test: Inhibition of autophosphorylation of N-terminal Myc tagged aurora-A at T288 in human HeLa cells after 2 hrs; format: cell-based; procedure, shortened: as §2
[12] = Metabolic stability in human liver microsomes at 10 uM after 30 mins; format: ADME
Procedure, shortened: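 Mixed-gender pooled human liver microsomes (1 mg/mL) incubated with compound at 10 μM plus NADPH 1 mM, UDPGA 2.5 mM and MgCl2 3 mM in 10 mM PBS at 37 °C, for 0 and 30 min. Cofactor-free controls included. Percent remaining measured by LC/MS.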

[13] = target: Glycogen synthase kinase-3 beta (Homo sapiens) (UniProt P49841); conditions: 1 uM
Chain of Glycogen synthase kinase-3 beta (Homo sapiens) (P49841 whole entry, looked up): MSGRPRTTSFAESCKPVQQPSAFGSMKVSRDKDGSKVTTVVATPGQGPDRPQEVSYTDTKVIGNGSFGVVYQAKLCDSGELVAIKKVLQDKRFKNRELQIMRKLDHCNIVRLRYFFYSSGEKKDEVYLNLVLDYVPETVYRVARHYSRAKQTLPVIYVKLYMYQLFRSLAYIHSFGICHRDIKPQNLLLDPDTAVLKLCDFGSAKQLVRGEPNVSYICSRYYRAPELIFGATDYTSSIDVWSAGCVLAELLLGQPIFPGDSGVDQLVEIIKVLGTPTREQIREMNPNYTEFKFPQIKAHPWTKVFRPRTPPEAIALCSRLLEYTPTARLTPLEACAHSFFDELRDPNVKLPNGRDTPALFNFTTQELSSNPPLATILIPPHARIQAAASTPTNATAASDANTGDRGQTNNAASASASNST

Chain of Aurora kinase A (Homo sapiens, UniProt O14965, R220K) (O14965 whole entry I57V/R220K): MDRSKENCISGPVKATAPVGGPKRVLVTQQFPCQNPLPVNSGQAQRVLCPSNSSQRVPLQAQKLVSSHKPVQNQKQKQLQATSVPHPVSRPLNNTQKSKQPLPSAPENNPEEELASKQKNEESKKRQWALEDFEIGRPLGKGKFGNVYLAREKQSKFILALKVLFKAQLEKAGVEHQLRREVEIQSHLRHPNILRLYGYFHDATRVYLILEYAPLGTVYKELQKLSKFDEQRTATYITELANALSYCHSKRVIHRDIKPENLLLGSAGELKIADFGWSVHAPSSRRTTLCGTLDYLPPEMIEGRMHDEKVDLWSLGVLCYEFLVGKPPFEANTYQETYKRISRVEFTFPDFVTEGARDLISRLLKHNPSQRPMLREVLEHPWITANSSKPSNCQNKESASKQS
Chain of Aurora kinase B (Q96GD4 whole entry): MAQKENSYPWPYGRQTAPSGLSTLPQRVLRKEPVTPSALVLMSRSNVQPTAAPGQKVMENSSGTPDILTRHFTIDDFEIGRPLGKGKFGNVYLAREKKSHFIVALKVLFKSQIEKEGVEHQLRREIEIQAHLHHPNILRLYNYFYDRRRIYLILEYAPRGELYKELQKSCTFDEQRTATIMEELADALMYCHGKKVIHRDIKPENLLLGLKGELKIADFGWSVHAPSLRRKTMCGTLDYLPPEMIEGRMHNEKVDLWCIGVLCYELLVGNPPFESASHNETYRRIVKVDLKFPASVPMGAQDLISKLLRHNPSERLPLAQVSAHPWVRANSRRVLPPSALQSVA
Chain of Vascular endothelial growth factor receptor 1 (Homo sapiens) (P17948 whole entry): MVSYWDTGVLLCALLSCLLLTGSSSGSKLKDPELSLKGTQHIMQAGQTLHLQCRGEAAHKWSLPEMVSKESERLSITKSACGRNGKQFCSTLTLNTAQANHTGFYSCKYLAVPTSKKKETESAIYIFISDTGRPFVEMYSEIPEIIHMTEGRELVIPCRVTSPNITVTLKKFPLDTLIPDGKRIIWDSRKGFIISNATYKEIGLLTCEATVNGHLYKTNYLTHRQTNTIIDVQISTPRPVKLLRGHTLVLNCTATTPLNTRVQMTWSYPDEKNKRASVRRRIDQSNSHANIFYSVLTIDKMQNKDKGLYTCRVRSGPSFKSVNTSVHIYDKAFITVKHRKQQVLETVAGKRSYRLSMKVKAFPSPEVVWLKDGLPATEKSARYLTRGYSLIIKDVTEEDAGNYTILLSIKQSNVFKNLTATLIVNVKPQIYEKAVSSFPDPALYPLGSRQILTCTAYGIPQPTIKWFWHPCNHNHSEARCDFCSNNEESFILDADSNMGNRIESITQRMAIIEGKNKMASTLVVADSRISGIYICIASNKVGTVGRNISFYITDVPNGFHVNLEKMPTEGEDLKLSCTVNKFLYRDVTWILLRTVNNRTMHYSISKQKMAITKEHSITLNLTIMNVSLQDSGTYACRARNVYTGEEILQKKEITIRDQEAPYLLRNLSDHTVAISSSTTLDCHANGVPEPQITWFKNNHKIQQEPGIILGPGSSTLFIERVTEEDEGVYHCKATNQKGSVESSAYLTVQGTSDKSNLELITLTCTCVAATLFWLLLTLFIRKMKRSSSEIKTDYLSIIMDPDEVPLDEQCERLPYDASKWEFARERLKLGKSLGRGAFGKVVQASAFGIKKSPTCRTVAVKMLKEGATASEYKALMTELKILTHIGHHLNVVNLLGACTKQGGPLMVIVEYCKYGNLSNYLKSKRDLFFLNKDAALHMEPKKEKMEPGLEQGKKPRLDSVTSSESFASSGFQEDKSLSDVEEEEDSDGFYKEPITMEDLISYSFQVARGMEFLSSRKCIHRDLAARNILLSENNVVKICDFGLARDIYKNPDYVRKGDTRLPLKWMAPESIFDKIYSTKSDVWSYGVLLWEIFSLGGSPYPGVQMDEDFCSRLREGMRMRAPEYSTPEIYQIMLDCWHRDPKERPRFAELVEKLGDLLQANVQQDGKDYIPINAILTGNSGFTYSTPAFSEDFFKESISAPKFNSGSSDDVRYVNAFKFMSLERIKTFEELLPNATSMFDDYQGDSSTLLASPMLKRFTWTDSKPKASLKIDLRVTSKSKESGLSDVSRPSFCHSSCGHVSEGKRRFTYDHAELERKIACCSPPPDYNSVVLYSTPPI
Chain of Aurora kinase A (Homo sapiens, UniProt O14965, T217E) (O14965 whole entry I57V/T217E): as the sequence (O14965 whole entry I57V/R220K) above, with T217E, K220R counted along it
Chain of Aurora kinase A (Homo sapiens, UniProt O14965, L215R) (O14965 whole entry I57V/L215R): as the sequence (O14965 whole entry I57V/R220K) above, with L215R, K220R counted along it

In the case of `Cc1nn(C)cc1-c1nc2c(Oc3ccc(C(=O)Nc4ccccc4)cc3)c(Cl)cnc2[nH]1`, the pIC50 [1] was 7.57, the pIC50 [2] was 7.57 and the pIC50 [3] was 6.02. It also gave a pIC50 [4] of 7.54, a metabolized at 0.5 h, 10 µM [5] of 22% and a GI50 [6] of 299 nM. The pIC50 [7] was 6.79, the inhibition [8] was > 80% and the pIC50 [9] was 4.61. It also gave a Ratio IC50 [10] of 480, a pIC50 [11] of 6.80 and a metabolized at 0.5 h, 10 µM [12] of 9%. For the same compound, the inhibition [13] was > 80%.
